Data from ChEMBL document CHEMBL1806465, “Synthesis and biological evaluation of 4-nitro-substituted 1,3-diaryltriazenes as a novel class of potent antitumor agents” (Eur J Med Chem, 2011).
Activity calls are given as the source filed them. The calls are words filed in the database; no cut-off is given here.

Experiments:
HeLa [1] = assay: Induction of apoptotis in human HeLa cells assessed as cleavage of procaspase 3 at 7 uM after 48 hrs by Western blot analysis; format: functional, cell-based
How it was run: (§1)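 HeLa cells were treated for 48 h at 7 µM and analysed by Western blot (10% SDS gels, nitrocellulose, HRP secondary, ECL, ERK2 loading control) for cleavage of apoptotic proteins. Antibodies: anti-PARP 1:4000; anti-caspase-3 and anti-caspase-8 1:1000; rabbit polyclonal anti-caspase-9 1:1000.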

HeLa [2] = assay: Cell cycle arrest in human HeLa cells assessed as accumulation at S phase at 0.78 uM after 72 hrs by propidium iodide staining -based flow cytometry (reference value: 23.5 %); format: functional
How it was run: (§2)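 HeLa seeded at 100 000 cells/well, treated next day with 0.78, 7 or 21 µM for 24, 48 or 72 h. Adherent plus floating cells collected, PBS-washed, fixed overnight in 70% ethanol at −20 °C, RNase A 30 µg/ml 1 h RT, propidium iodide 16.7 µg/ml 30 min dark; DNA content by flow cytometry, phase percentages including subG1 reported.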

HeLa [3] = assay: Cell cycle arrest in human HeLa cells assessed as accumulation at S phase at 7 uM after 24 hrs by propidium iodide staining -based flow cytometry (reference value: 27.7 %); format: functional; how it was run: as §2
HeLa [4] = assay: Cell cycle arrest in human HeLa cells assessed as accumulation at G2/M phase at 7 uM after 72 hrs by propidium iodide staining -based flow cytometry (reference value: 9.7 %); format: functional; how it was run: as §2
HeLa [5] = assay: Cell cycle arrest in human HeLa cells assessed as accumulation at S phase at 21 uM after 72 hrs by propidium iodide staining -based flow cytometry (reference value: 23.5 %); format: functional; how it was run: as §2
HeLa [6] = assay: Cell cycle arrest in human HeLa cells assessed as accumulation at G2/M phase at 7 uM after 48 hrs by propidium iodide staining -based flow cytometry (reference value: 9.9 %); format: functional; how it was run: as §2
HeLa [7] = assay: Cell cycle arrest in human HeLa cells assessed as accumulation at subG1 phase at 21 uM after 48 hrs by propidium iodide staining -based flow cytometry (reference value: 8.5 %); format: functional; how it was run: as §2
SW-620 = assay: Cytotoxicity against human SW620 cells after 72 hrs by MTT assay; format: functional, cell-based; details: SW-620, 72 h
How it was run: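 MTT assay: 3000 cells/well seeded, compound added next day, each concentration in quadruplicate, 72 h at 37 °C; medium replaced with 20 µg MTT/well for 4 h, formazan dissolved in DMSO, OD 545 nm. […] Fibroblasts: normal skin fibroblasts from donor, DMEM/10% FBS, used at 32 and 36 population doublings.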

[8] = Therapeutic index, ratio IC50 for cisplatin-resistant human CA3ST cells to IC50 for normal human fibroblasts; format: cell-based; details: read-out: Ratio IC50
How it was run: (§3)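 IC50 values came from an MTT assay. Cells were seeded at 3000 per well and dosed the next day, with each concentration in quadruplicate. After 72 h at 37 °C, MTT (20 µg/well) was added for 4 h; formazan was dissolved in DMSO and read at 545 nm. Each experiment was done three times. Normal skin fibroblasts were used at 32 and 36 population doublings. T.I. = tumor-cell IC50 / fibroblast IC50.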

Nucleic Acid = assay: Binding affinity to calf thymus DNA assessed as change in melting temperature at compound to DNA ratio of 0.3; format: nucleic-acid assay; details: Bos taurus
How it was run: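 ct-DNA sonicated, filtered, in Na-cacodylate buffer pH 7, I = 0.05 mol dm-3, 2 x 10^-5 mol dm-3 (as phosphate, ε260 = 6600); compound/DNA ratio 0.3. Absorbance at 260 nm followed versus temperature, compound absorbance subtracted, curves normalized. Tm taken from first-derivative maximum, confirmed by tangent method; ΔTm = Tm(complex) − Tm(free DNA), mean of ≥2 runs, error ±0.5 °C.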

HeLa [9] = assay: Cell cycle arrest in human HeLa cells assessed as accumulation at G0/G1 phase at 0.78 uM after 72 hrs by propidium iodide staining -based flow cytometry (reference value: 66.9 %); format: functional; how it was run: as §2
HeLa [10] = assay: Cell cycle arrest in human HeLa cells assessed as accumulation at G0/G1 phase at 0.78 uM after 48 hrs by propidium iodide staining -based flow cytometry (reference value: 63.8 %); format: functional; how it was run: as §2
HeLa [11] = assay: Cell cycle arrest in human HeLa cells assessed as accumulation at subG1 phase at 0.78 uM after 24 hrs by propidium iodide staining -based flow cytometry (reference value: 9.4 %); format: functional; how it was run: as §2
HeLa [12] = assay: Cell cycle arrest in human HeLa cells assessed as accumulation at S phase at 0.78 uM after 48 hrs by propidium iodide staining -based flow cytometry (reference value: 26.3 %); format: functional; how it was run: as §2
HeLa [13] = assay: Cell cycle arrest in human HeLa cells assessed as accumulation at subG1 phase at 21 uM after 24 hrs by propidium iodide staining -based flow cytometry (reference value: 9.4 %); format: functional; how it was run: as §2
HeLa [14] = assay: Induction of CHOP expression in human HeLa cells at 7 uM up to 8 hrs by Western blot analysis; format: functional, cell-based
How it was run: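 Log-phase HeLa exposed to a concentration series for 48 h, or to 7 µM over a time course. Extracts resolved on 10% SDS gels, blotted to nitrocellulose, blocked 5% milk; anti-CHOP 1:1000 in 5% BSA overnight at 4 °C, HRP secondary 1:5000 2 h RT, ECL detection; ERK2 reprobe as loading control.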

HeLa [15] = assay: Cell cycle arrest in human HeLa cells assessed as accumulation at G0/G1 phase at 21 uM after 72 hrs by propidium iodide staining -based flow cytometry (reference value: 66.9 %); format: functional; how it was run: as §2
HeLa [16] = assay: Induction of apoptotis in human HeLa cells assessed as cleavage of procaspase 8 at 7 uM after 48 hrs by Western blot analysis; format: functional, cell-based; how it was run: as §1
[17] = Therapeutic index, ratio IC50 for human SW480 cells to IC50 for normal human fibroblasts; format: cell-based; details: SW480 cells versus normal human fibroblasts, read-out: Ratio IC50; how it was run: as §3
[18] = Therapeutic index, ratio IC50 for human Hep2 cells to IC50 for normal human fibroblasts; format: cell-based, HEp-2; details: Hep2 cells versus normal human fibroblasts, read-out: Ratio IC50; how it was run: as §3
HeLa [19] = assay: Cell cycle arrest in human HeLa cells assessed as accumulation at subG1 phase at 0.78 uM after 72 hrs by propidium iodide staining -based flow cytometry (reference value: 7.2 %); format: functional; how it was run: as §2
HeLa [20] = assay: Induction of apoptotis in human HeLa cells assessed as cleavage of apoptotic protein PARP at 7 uM after 48 hrs by Western blot analysis; format: functional, cell-based; how it was run: as §1
HeLa [21] = assay: Cell cycle arrest in human HeLa cells assessed as accumulation at subG1 phase after 24 to 72 hrs by propidium iodide staining -based flow cytometry; format: functional; how it was run: as §2
HeLa [22] = assay: Cytotoxicity against human HeLa cells after 72 hrs by MTT assay; format: functional, cell-based
HeLa [23] = assay: Cell cycle arrest in human HeLa cells assessed as accumulation at G2/M phase at 7 uM after 24 hrs by propidium iodide staining -based flow cytometry (reference value: 11.7 %); format: functional; how it was run: as §2
HeLa [24] = assay: Cell cycle arrest in human HeLa cells assessed as accumulation at subG1 phase at 7 uM after 48 hrs by propidium iodide staining -based flow cytometry (reference value: 8.5 %); format: functional; how it was run: as §2
HeLa [25] = assay: Cell cycle arrest in human HeLa cells assessed as accumulation at G2/M phase at 21 uM after 48 hrs by propidium iodide staining -based flow cytometry (reference value: 9.9 %); format: functional; how it was run: as §2

Question: Which Activity (HeLa [1]) does the source give for `CC(=O)N(/N=N/c1ccc([N+](=O)[O-])cc1Cl)c1ccc([N+](=O)[O-])cc1Cl` here?
Answer: The Activity was “Active”.

Question: What about the Activity (HeLa [2]) of the same compound?
Answer: Its Activity is 32.5%.

Question: What about the Activity (HeLa [3]) of the same compound?
Answer: The Activity was 20.8%.

Question: What about the Activity (HeLa [4]) of the same compound?
Answer: Its Activity is 7.6%.

Question: What about the Activity (HeLa [5]) of the same compound?
Answer: Its Activity is 12.6%.

Question: What about the Activity (HeLa [6]) of the same compound?
Answer: Its Activity is 9.6%.

Question: What about the Activity (HeLa [7]) of the same compound?
Answer: The Activity was 46.5%.

Question: What about the IC50 (SW-620) of the same compound?
Answer: The IC50 was 450 nM.

Question: What about the selectivity ratio [8] of the same compound?
Answer: Its selectivity ratio is 0.045.

Question: And the Activity (Nucleic Acid)?
Answer: Its Activity is “inactive”.

Question: And the Activity (HeLa [9])?
Answer: Its Activity is 59.1%.

Question: What about the Activity (HeLa [10]) of the same compound?
Answer: Its Activity is 74.5%.

Question: What about the Activity (HeLa [11]) of the same compound?
Answer: Its Activity is 8.7%.

Question: And the Activity (HeLa [12])?
Answer: Its Activity is 18.5%.

Question: And the Activity (HeLa [13])?
Answer: Its Activity is 16.4%.

Question: And the Activity (HeLa [14])?
Answer: Its Activity is “inactive”.

Question: And the Activity (HeLa [15])?
Answer: Its Activity is 79%.

Question: What about the Activity (HeLa [16]) of the same compound?
Answer: Its Activity is “Active”.

Question: What about the selectivity ratio [17] of the same compound?
Answer: The selectivity ratio was 0.038.

Question: What about the selectivity ratio [18] of the same compound?
Answer: The selectivity ratio was 0.044.

Question: And the Activity (HeLa [19])?
Answer: The Activity was 17.6%.

Question: And the Activity (HeLa [20])?
Answer: The Activity was “Active”.

Question: And the Activity (HeLa [21])?
Answer: Its Activity is “Dose-dependent effect”.

Question: And the IC50 (HeLa [22])?
Answer: Its IC50 is 630 nM.

Question: And the Activity (HeLa [23])?
Answer: The Activity was 10%.

Question: And the Activity (HeLa [24])?
Answer: The Activity was 23.8%.

Question: What about the Activity (HeLa [25]) of the same compound?
Answer: Its Activity is 11.9%.
